Published values from different studies.
Each line is one published result; the experiments were not run side by side.
Target: Protein kinase C epsilon type (PRKCE, Homo sapiens, UniProt Q02156)
One construct used (Q02156 1-737): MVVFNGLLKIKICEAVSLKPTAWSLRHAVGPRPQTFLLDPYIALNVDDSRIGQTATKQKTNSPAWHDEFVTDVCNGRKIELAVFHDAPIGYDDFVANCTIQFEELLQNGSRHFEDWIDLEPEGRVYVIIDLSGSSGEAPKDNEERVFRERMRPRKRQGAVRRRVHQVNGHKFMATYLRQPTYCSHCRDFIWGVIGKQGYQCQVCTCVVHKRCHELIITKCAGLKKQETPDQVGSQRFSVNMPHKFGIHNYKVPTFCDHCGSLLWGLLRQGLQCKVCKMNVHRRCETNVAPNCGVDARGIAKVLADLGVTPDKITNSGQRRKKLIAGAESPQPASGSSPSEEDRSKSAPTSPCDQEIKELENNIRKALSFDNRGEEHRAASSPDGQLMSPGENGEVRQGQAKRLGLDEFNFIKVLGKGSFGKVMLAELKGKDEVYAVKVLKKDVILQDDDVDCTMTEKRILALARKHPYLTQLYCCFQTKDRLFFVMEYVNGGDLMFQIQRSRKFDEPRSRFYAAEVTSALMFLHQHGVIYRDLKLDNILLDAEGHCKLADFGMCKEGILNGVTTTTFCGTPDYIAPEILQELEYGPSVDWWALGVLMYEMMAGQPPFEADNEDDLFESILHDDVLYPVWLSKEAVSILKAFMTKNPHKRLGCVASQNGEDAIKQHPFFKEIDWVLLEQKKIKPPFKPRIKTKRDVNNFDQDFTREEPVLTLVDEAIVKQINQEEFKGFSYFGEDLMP

| SMILES | read-out | method | tested at | remaining binding |
| --- | --- | --- | --- | --- |
| COc1cc(-c2cn(C3CCc4ccccc4N(CC(F)(F)F)C3=O)nn2)ccc1-n1ccc(C)n1 (stereo not shown) | cell-free assay | competition with immobilised ligand | 1 µM | 100% |
| N[C@H]1CCN(c2nccc(-c3cnn4ncccc34)n2)C1 | binding | – | 1 µM | 100% |
| O=C(c1ccc(Nc2ncc(Cl)c(-c3ccc(Cl)s3)n2)cc1)N1CCC(N2CCCC2)CC1 | binding | competition with immobilised ligand | 1 µM | 45% |
| O=C(NCC1CCOCC1)c1n[nH]cc1NC(=O)c1c(F)cccc1F | binding | competition with immobilised ligand | 1 µM | 87% |
| F[C@@H]1CCN(c2nccc(-c3cnn4ncccc34)n2)C1 | binding | – | 1 µM | 88% |
| O=C(NCCCN1CCOCC1)c1ccc(Nc2ncc(Cl)c(-c3ccc(Cl)s3)n2)cc1 | binding | competition with immobilised ligand | 1 µM | 67% |
| Nc1ncc2c(n1)-c1c([nH]c3ccc(C#CC4CC4)cc13)CCCC2 | binding | competition with immobilised ligand | 1 µM | 98% |
| O=C(c1ccc(Nc2nccc(-c3cc4ccccc4s3)n2)cc1)N1CCC(N2CCCC2)CC1 | binding | competition with immobilised ligand | 1 µM | 68% |
| C[C@@H]1CN(c2ccc3ncc(-c4ccc5[nH]nc(C6CC6)c5c4)n3n2)C[C@H](C)O1 | binding | competition with immobilised ligand | 0.5 µM | 64% |
| CCS(=O)(=O)c1cc2cc(C[C@](O)(CC(C)(C)c3ccc(F)cc3C(N)=O)C(F)(F)F)[nH]c2cn1 | cell-free assay | competition with immobilised ligand | 1 µM | 96% |
| CN(C)c1ncc(F)c(-c2cnn3ncccc23)n1 | binding | – | 1 µM | 95% |
| C[C@@H](c1ccc(-n2cnc3c(N)ncnc32)cc1)N1CCc2nn(C)c(Cc3ccccc3)c2C1=O | binding | competition with immobilised ligand | 0.1 µM | 74% |
| c1cncc(-c2cccc(Nc3nccc(NC4CCCCC4)n3)c2)c1 | binding | competition with immobilised ligand | 10 µM | 46% |
| Cc1c[nH]c2nccc(Oc3c(F)cc(Nc4cc(Cl)nc(N)n4)cc3F)c12 | cell-free assay | competition with immobilised ligand | 0.1 µM | 96% |
| C[C@H]1CCN(c2nccc(-c3cnn4ncccc34)n2)C1 | binding | – | 1 µM | 100% |
| O=C(Nc1ccc(Oc2ccc(F)cc2)cc1)N1CCc2ncccc2[C@H]1c1ccc(F)cc1 | cell-free assay | competition with immobilised ligand | 1 µM | 100% |
| c1cnn2ncc(-c3ccnc(N4CCC45COC5)n3)c2c1 | binding | – | 1 µM | 100% |
| COCCOc1nc(-c2ccc(Cl)nc2)nc2c1CN(C(=O)c1ncn3ccccc13)CC2 | cell-free assay | competition with immobilised ligand | 0.1 µM | 89% |
| FC(F)(F)Oc1cccc(-c2cnc3ccc(-c4ccncc4)nn23)c1 | cell-free assay | competition with immobilised ligand | 5 µM | 62% |
| COc1ncc2cc3ccccc3nc2c1C#N | cell-free assay | competition with immobilised ligand | 5 µM | 89% |
| CN(c1nccc(-c2cnn3ncccc23)n1)C1CC1 | binding | – | 1 µM | 83% |
| CN(C)C(=O)Cn1cc(-c2nc(C3(c4ccc(-c5cnc(N)nc5)cc4)CC3)no2)cn1 | cell-free assay | competition with immobilised ligand | 1 µM | 90% |
| COc1cnc(Nc2cccc(S(N)(=O)=O)c2)nc1N1CCN(c2ccccc2)CC1 | binding | competition with immobilised ligand | 1 µM | 100% |
| CC1CCCN1c1nccc(-c2cnn3ncccc23)n1 (stereo not shown) | binding | – | 1 µM | 100% |
| O=C(N[C@H]1CCCCC/C=C\C2C[C@@]2(C(=O)O)NC(=O)[C@@H]2C[C@@H](Oc3ccncc3)CN2C1=O)OC1CCCC1 (stereo partly shown) | cell-free assay | competition with immobilised ligand | 1 µM | 100% |
